Measured values taken from ChEMBL document CHEMBL5032510, “Identification of Novel Fused Heteroaromatics-Based MALT1 Inhibitors by High-Throughput Screening to Treat B Cell Lymphoma” (J Med Chem, 2021).
pIC50: −log10 of the molar value. Activity calls are given as the source filed them. The calls are words filed in the database; no cut-off is given here.

What was measured:
[1] = target: T1, Mucosa-associated lymphoid tissue lymphoma translocation protein 1 (Homo sapiens, UniProt Q9UDY8); experiment: Inhibition of MALT1 (329-824 residues) (unknown origin) using PT14 as substrate incubated for 60 mins by fluorescence based assay
T1 sequence (Q9UDY8 whole entry): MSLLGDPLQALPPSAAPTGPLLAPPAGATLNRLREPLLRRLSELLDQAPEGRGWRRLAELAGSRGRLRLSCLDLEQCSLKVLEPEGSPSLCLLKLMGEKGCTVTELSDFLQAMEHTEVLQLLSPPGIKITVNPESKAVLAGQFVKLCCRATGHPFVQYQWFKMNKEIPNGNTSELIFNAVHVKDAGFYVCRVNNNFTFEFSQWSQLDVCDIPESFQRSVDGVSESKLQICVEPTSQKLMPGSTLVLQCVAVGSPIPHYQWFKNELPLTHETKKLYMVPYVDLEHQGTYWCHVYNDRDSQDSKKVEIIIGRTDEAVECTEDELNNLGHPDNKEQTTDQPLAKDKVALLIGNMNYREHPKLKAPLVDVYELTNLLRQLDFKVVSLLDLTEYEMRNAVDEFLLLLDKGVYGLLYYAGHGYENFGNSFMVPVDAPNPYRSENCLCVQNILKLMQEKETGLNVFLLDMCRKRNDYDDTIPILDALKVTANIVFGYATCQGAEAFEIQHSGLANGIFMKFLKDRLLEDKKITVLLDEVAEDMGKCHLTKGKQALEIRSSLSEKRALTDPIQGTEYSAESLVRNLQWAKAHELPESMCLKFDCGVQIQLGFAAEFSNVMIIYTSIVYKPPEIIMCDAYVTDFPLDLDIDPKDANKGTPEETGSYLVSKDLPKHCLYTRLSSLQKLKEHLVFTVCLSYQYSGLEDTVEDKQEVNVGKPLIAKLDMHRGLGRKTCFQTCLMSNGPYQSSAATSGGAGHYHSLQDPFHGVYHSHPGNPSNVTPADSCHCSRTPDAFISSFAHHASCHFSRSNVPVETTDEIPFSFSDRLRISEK

[2] = target: T1, Mucosa-associated lymphoid tissue lymphoma translocation protein 1; experiment: Inhibition of full length recombinant wild type MALT1 (unknown origin) using Ac-LVSR-AMC as substrate by HTS assay
[3] = target: T1, Mucosa-associated lymphoid tissue lymphoma translocation protein 1; experiment: Inhibition of N-terminal his-tagged GCN4 leucine zipper fused human MALT1 […] expressed in Escherichia coli using Ac-LVSR-AMC as substrate by HTS assay
[4] = Antiproliferative activity against human HBL1 cells assessed as inhibition of cell growth incubated for 72 hrs by Celltiter-Glo luminescent assay; format: functional
Method in brief: (§1)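 Exponentially growing cells were seeded at 1 × 10⁴ per 100 μL. HBL-1 and TMD8 were kept in RPMI with 10% FBS, 2 mM glutamine and 10 mM HEPES; OCI-LY1 in Iscove's medium with 20% FBS; all at 37 °C and 5% CO2. Cells were exposed to DMSO or 2-fold serial dilutions from 100 μM for 72 h, in triplicate on one plate. CellTiter-Glo luminescence was read after 1 h. Growth inhibition was calculated against control, accounting for initial cell number, and GI50 was fitted.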

TMD8 = experiment: Antiproliferative activity against human TMD8 cells assessed as inhibition of cell growth incubated for 72 hrs by Celltiter-Glo luminescent assay; format: functional; method in brief: as §1
OCI-Ly1 = experiment: Antiproliferative activity against human OCI-Ly1 cells assessed as inhibition of cell growth incubated for 72 hrs by Celltiter-Glo luminescent assay; format: functional; method in brief: as §1
[5] = target: T1, Mucosa-associated lymphoid tissue lymphoma translocation protein 1; experiment: Inhibition of MALT1 (340 to 789 residues) (unknown origin) using Ac-LRSR-AMC as substrate by fluorescence based analysis
Method in brief: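 N-terminal His-tagged LZ-MALT1 expressed in E. coli, purified by Ni-NTA then gel filtration. Fluorescence read at 360/465 nm. IC₅₀ came from concentration–response curves; mean of three independent experiments.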

Structure (SMILES)	pIC50 [1]	pIC50 [2]	pIC50 [3]	GI50 [4] [µM]	GI50 (TMD8) [µM]	GI50 (OCI-Ly1) [µM]	Activity (OCI-Ly1)	pIC50 [5]
CO[C@@H](C)c1c(NC(=O)Nc2cnc(C(=O)N3CCCC3)c(Cl)c2)cnc2cc(Cl)nn12	8.30	–	–	–	–	–	–	–
COCCOc1nc(-c2ccc(Cl)c(Cl)c2)n(-c2ccc(NC(=O)CCl)cc2)n1	–	5.23	–	–	–	–	–	–
Cc1ccc(NC(=O)c2sc(=S)n3c2[nH]c(=O)c2cc(Br)ccc23)c(C)c1	–	–	5.19	17	10	26	–	–
O=C(NCc1ccccc1Cl)c1sc(=S)n2c1[nH]c(=O)c1cc(Cl)ccc12	–	–	5.28	25	33	–	inactive	–
COc1cc2c(=O)[nH]c3c(C(=O)Nc4cc(Cl)cc(Cl)c4)sc(=S)n3c2cc1OC	–	–	4.85	2.2	6.3	14.2	–	–
Cc1ccc2c(c1)c(=O)[nH]c1c(C(=O)Nc3cc(Cl)ccc3C)sc(=S)n12	–	–	5.47	14	8	23	–	–
COc1ccc(OC)c(NC(=O)c2sc(=S)n(-c3cccc(Br)c3)c2NC(=O)CCl)c1	–	–	5.34	1.8	1.2	12.7	–	–
O=C(NCc1ccco1)c1sc(=S)n2c1[nH]c(=O)c1cc(Br)ccc12	–	–	5.28	13.2	16.2	36.8	–	–
COc1ccc(OC)c(NC(=O)c2sc(=S)n(-c3ccc(Cl)cc3)c2NC(=O)CCl)c1	–	–	5.15	1.5	1	13	–	–
COc1ccc(OC)c(NC(=O)c2sc(=S)n3c2[nH]c(=O)c2cc(Cl)ccc23)c1	–	–	5.49	14	12.4	28.1	–	–
CCOc1ccc(OCC)c(NC(=O)c2sc(=S)n3c2[nH]c(=O)c2ccc(Cl)cc23)c1	–	–	5.33	12.1	12.1	25.6	–	–
O=C(Nc1cccc(F)c1)c1sc(=S)n2c1[nH]c(=O)c1ccc(Cl)cc12	–	–	5.26	16.8	16.8	12.4	–	–
COC(=O)c1ccc2c(=O)[nH]c3c(C(=O)Nc4ccc(Cl)cc4)sc(=S)n3c2c1	–	–	5.29	14.8	4.4	18.6	–	–
O=C(O)c1cccc(NC(=O)c2sc(=S)n3c2[nH]c(=O)c2cc(Br)ccc23)c1	–	–	4.83	12.4	23.7	23.7	–	–
CC(C)[C@H](NC(=O)c1ccc(Br)cc1)C(=O)N1CCC[C@H]1C(=O)N[C@@H](CCCNC(=N)N)C(=O)CF	–	–	–	–	–	–	–	8.00
CSc1ccc2c(c1)N(CCC1CCCCN1C)c1ccccc1S2 (configuration not stated) [THIORIDAZINE]	–	–	5.39	6.6	5.9	13.4	–	–
O=C(O)c1cccc(NC(=O)c2sc(=S)n3c2[nH]c(=O)c2ccc(Cl)cc23)c1	–	–	5.08	22.8	22.8	22.8	–	–
COc1ccccc1NC(=O)c1sc(=S)n2c1[nH]c(=O)c1cc(Cl)ccc12	–	–	5.21	17	17	23	–	–
COc1ccc(OC)c(NC(=O)c2sc(=S)n(-c3cccc(F)c3)c2NC(=O)CCl)c1	–	–	5.42	1.6	1.5	12.1	–	–
